# Measurements gathered from unrelated publications.
# Each line is one published result; the experiments were not run side by side.
# Mode: inhibitor
# rep papain-like protease: Replicase polyprotein 1ab, papain-like protease (rep, Severe acute respiratory syndrome coronavirus 2, UniProt P0DTD1)
# rep main protease: Replicase polyprotein 1ab, main protease (rep, Severe acute respiratory syndrome coronavirus 2, UniProt P0DTD1)
# rep methyltransferase: Replicase polyprotein 1ab, methyltransferase (rep, Severe acute respiratory syndrome coronavirus 2, UniProt P0DTD1)
SMILES,target,read-out,technique,pH,IC50
N#Cc1c(N)[nH]c2cc(/C=C/c3cccc(F)c3)ccc12,rep papain-like protease,enzyme activity,fluorescence,,> 100 µM
c1ccc([Se][Se]c2ccccc2)cc1,rep main protease,enzyme activity,FRET,,1.33 µM
Nc1nc2nc[nH]c2c(=S)[nH]1,rep papain-like protease,enzyme activity,FRET,pH 7.5,> 60 µM
NC(Cc1cc(O)c(O)cc1O)C(=O)O (racemic),rep main protease,enzyme activity,,,> 20 µM
CCOC(=O)c1c(NC(=O)c2ccc3c(c2)CC(c2ccccc2)OC3=O)sc(C)c1C (centres unmarked),rep methyltransferase,enzyme activity,,,47.9 µM
O=C1C(Cl)=C(Cl)C(=O)C(Cl)=C1Cl,rep main protease,enzyme activity,,,0.18 µM
CCCCCCCCOc1ccccc1C(=O)Nc1ccc(C(=O)OCC[N+](C)(CC)CC)cc1,rep methyltransferase,enzyme activity,,,39.3 µM
c1ccc(-c2nc(N3CCOCC3)[s+]n2-c2ccccc2)cc1,rep main protease,enzyme activity,,,0.328 µM
CC(=O)N[C@@H](CS)C(=O)O,rep papain-like protease,enzyme activity,,,> 150 µM
CCN(CC)S(=O)(=O)c1cccc(-n2sc3ccccc3c2=O)c1,rep main protease,enzyme activity,,,> 20 µM
Cc1coc2c1C(=O)C(=O)c1c-2ccc2c1CCCC2(C)C,rep papain-like protease,enzyme activity,FRET,pH 7.5,15.3 µM
CCOC(=O)c1c(NC(=O)c2cc3ccccc3o2)sc(C)c1C,rep methyltransferase,enzyme activity,,,27.9 µM
O=c1[nH]nc(Sc2ncc([N+](=O)[O-])s2)n1-c1ccc2c(c1)OCCO2,rep main protease,enzyme activity,,,0.3 µM
[2H]C([2H])([2H])n1ncc2cc(/N=c3\[nH]c(=O)n(Cc4ncn(C)n4)c(=O)n3Cc3cc(F)c(F)cc3F)c(Cl)cc21,rep main protease,enzyme activity,FRET,,3.53 µM
CC(C)=CCOc1ccc(/C=C/C(=O)c2ccc(OCC=C(C)C)cc2OCC(=O)O)cc1,rep methyltransferase,enzyme activity,,,37.6 µM
CN(C(=O)[C@H](Cc1ccccc1)NC(=O)OCc1ccccc1)N(C#N)CCC(N)=O,rep main protease,enzyme activity,,,2.33 µM
COc1ccc(-c2nc(NC(=O)c3ccc(C)c(F)c3)n[nH]2)cc1OC,rep main protease,enzyme activity,,,0.47 µM
COc1cc(C[C@@H](C)[C@@H](C)Cc2cc(O)c(OC)c(OC)c2)cc(O)c1OC,rep main protease,enzyme activity,FRET,,3.07 µM
CC(C)c1nc(CN(C)C(=O)N[C@@H](CCN2CCOCC2)C(=O)N[C@H](CC[C@H](Cc2ccccc2)NC(=O)OCc2cncs2)Cc2ccccc2)cs1,rep main protease,enzyme activity,luciferase,,> 240 µM
Clc1ccc(C(Cn2ccnc2)OCc2csc3c(Cl)cccc23)c(Cl)c1 (centres unmarked),rep main protease,enzyme activity in cells,,,7.45 µM
COC(=O)C1=C(C)NC(C)=C(C(=O)OCCN2CCN(C(c3ccccc3)c3ccccc3)CC2)C1c1cccc([N+](=O)[O-])c1 (centres unmarked),rep main protease,enzyme activity,luciferase,,> 240 µM
Cc1cc(-c2nn3c(-c4ccccc4)nnc3s2)c2ccccc2n1,rep methyltransferase,enzyme activity,,,40.4 µM
Cc1c(O)cccc1C(=O)N[C@@H](CSc1ccccc1)[C@H](O)CN1C[C@H]2CCCC[C@H]2C[C@H]1C(=O)NC(C)(C)C,rep main protease,enzyme activity,,,> 240 µM
Cc1c[nH]c2ncc(C(=O)N[C@H]3[C@H](CNc4cc(=O)n5ccccc5n4)CCC34CCC4)cc12,rep main protease,enzyme activity,,,32.7 µM
Cc1ccc(C(=O)Nc2ccc(S(=O)(=O)O)c3cc(S(=O)(=O)O)cc(S(=O)(=O)O)c23)cc1NC(=O)c1cccc(NC(=O)Nc2cccc(C(=O)Nc3cc(C(=O)Nc4ccc(S(=O)(=O)O)c5cc(S(=O)(=O)O)cc(S(=O)(=O)O)c45)ccc3C)c2)c1,rep methyltransferase,enzyme activity,,,105 µM
O=C(CC1Sc2ncnn2C1=O)Nc1ccc(Br)cc1 (centres unmarked),rep main protease,enzyme activity,fluorescence,,> 20 µM
O=C1c2ccccc2NC(c2cc(Br)ccc2O)N1N=Cc1cc(Br)ccc1O (centres unmarked),rep main protease,enzyme activity in cells,,,> 40 µM
CCOc1cc(C(Nc2cc(C)ccn2)c2ccc3cccnc3c2O)ccc1OC (centres unmarked),rep main protease,enzyme activity,,,0.27 µM
O=C(Oc1cncc(Cl)c1)c1cc2c(Cl)cc(Cl)cc2[nH]1,rep main protease,enzyme activity,,,0.0233 µM
CCOc1nc2cccc(C(=O)OC(C)OC(=O)OC3CCCCC3)c2n1Cc1ccc(-c2ccccc2-c2nn[nH]n2)cc1 (centres unmarked),rep methyltransferase,enzyme activity,,,30 µM
CN(C)[C@@H]1C(O)=C(C(N)=O)C(=O)[C@@]2(O)C(O)=C3C(=O)c4c(O)cccc4[C@@](C)(O)[C@H]3[C@H](O)[C@@H]12,rep main protease,enzyme activity in cells,,,> 60 µM
Oc1ccc2ccccc2c1SSc1c(O)ccc2ccccc12,rep main protease,enzyme activity,,,0.5 µM
COc1ccc2nc(NC(=O)CSc3nc4ccccc4c4nnnn34)sc2c1,rep methyltransferase,enzyme activity,,,44.8 µM
CCn1c(-c2nonc2N)nc2cnc(Oc3cccc(NC(=O)c4ccc(OCCN5CCOCC5)cc4)c3)cc21,rep main protease,enzyme activity,,,> 20 µM
O=C(Cn1nnc2ccccc21)Nc1ccccc1N1CCc2sccc2C1,rep main protease,enzyme activity,FRET,,> 100 µM
